# T cruzi repl: blocks replication of Trypanosoma cruzi; hit rate 1.4% among 300,000; AID 1885; T. cruzi beta-gal in NIH3T3, luminescence, 90 h; inhibition, % (no concentration beside the values);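 active means mean inhibition across valid replicates above about 55%, limit read from the data; inconclusive means mean below that limit but half or more replicates reach it; inactive means mean below it, under half of replicates reach it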;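 further: signal also drops with host cell toxicity which is not excluded here; 0% = plate median of DMSO wells and 100% = zero luminescence signal; higher percent means less beta-gal luminescence so fewer parasites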
#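 System: Mouse NIH/3T3 fibroblasts infected with β-gal-expressing T. cruzi Tulahuen C4 | Quantity: NIH/3T3 cells, 5,000 per well | Reagent: 5000 reporter trypomastigotes per well | Dosing: Compound pinned at 50 nL/well, DMSO | Schedule: 3 h host attachment, then at least 90 h co-culture | Detection: GalScreen luminescence, 60 min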
# CSC inhib: cancer stem cell inhibition. AID 2717. inhibition, % at 7.5 µM. hit rate 1.1% among 300,000. cancer stem cell-like cells viability, luminescence; in the data active means inhibition above about 75%; inconclusive means no clear call, values can overlap the other calls; tested in HMLE shEcad cells
# CHOP inhibitor: inhibitors of CHOP induction in ER stress response | CHO-K1 CHOP-promoter luciferase, tunicamycin-induced, 15-18 h | inhibition, % at 10 µM | hit rate 3.8% among 220,000 | AID 2732;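 active means compounds that reduced the stress-induced luciferase reporter signal by more than about 70% of percent inhibition, limit read from the data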;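 further: 0% = tunicamycin plus vehicle and 100% = wells without tunicamycin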
# GRIN3A LBD mod: NR3A (human) ligand-binding domain modulation; hit rate 2.5% among 340,000; AID 1259313; NR3A LBD differential scanning fluorimetry, Tm shift; 0% = protein alone, 100% = glycine-bound protein; Tm shift relative to glycine control, % at 25 µM;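 active means melting temperature shift of at least 10% of the positive control shift, at one fixed dose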
# Beta apoptosis: blocks beta cell apoptosis | hit rate 0.8% among 300,000 | INS-1E cytokine-induced death, ATP luminescence, 48 h; percent of positive-control rescue, neutral wells zero | protection from apoptosis, % (no concentration beside the values);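 active means Every replicate reaches about 75%, or at least half do and their mean reaches it too, limit read from the data; inconclusive means At least half of replicates reach the limit but their mean does not; inactive means Under half of replicates reach the limit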;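 further: 0% = cytokine-treated negative control wells and 100% = positive control rescue; higher means more ATP so stronger rescue from cytokine killing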
# PREPL inhibitor: human PREPL enzyme inhibition; Q4J6C6; recombinant PREPL, fluorescence polarization activity-based probe; inhibition, % at 5.96 µM; AID 2751; hit rate 0.68% among 320,000; in the data active means inhibition above about 43%;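 further: 0% = enzyme with DMSO and 100% = wells lacking enzyme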
# Target sequence (Q4J6C6 whole entry, looked up): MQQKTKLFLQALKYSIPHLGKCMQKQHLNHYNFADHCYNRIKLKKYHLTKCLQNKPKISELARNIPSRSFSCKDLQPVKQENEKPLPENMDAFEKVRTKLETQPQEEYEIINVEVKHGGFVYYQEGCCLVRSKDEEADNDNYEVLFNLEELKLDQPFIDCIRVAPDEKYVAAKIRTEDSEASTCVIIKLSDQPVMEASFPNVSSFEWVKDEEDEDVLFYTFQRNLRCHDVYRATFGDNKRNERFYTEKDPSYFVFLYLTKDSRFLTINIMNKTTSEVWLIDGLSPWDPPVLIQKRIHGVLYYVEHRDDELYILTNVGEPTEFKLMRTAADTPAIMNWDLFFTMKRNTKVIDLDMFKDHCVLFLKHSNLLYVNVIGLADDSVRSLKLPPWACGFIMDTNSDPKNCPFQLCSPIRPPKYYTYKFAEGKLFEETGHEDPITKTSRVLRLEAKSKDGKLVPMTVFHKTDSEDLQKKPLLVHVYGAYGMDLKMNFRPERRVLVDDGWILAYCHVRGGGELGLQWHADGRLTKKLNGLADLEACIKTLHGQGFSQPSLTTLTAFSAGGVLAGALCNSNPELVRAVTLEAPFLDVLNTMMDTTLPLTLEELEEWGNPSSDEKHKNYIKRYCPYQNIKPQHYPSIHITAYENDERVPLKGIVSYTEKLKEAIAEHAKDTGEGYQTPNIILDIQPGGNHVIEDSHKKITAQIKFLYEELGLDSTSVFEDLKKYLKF
# CHOP inh conf: confirmation of CHOP induction inhibitors; AID 504437; inhibition, % at 10 µM; CHO-CHOP promoter luciferase reporter, tunicamycin-induced, luminescence; hit rate 45% among 2,100; shares compounds with CHOP inhibitor;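 active means mean of three repeat readings of reporter signal inhibition above a set limit, cut at about 70% in these data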;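 further: 0% = tunicamycin plus vehicle and 100% = wells lacking tunicamycin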
# An asterisk follows results filed as active; ? = inconclusive; / = not tested or not shown. This is a sample that favours compounds with a hit; in the whole collection about 6.7% have one here.
SMILES,T cruzi repl,CSC inhib,CHOP inhibitor,GRIN3A LBD mod,Beta apoptosis,PREPL inhibitor,CHOP inh conf
O=C(CCl)c1ccc2c(c1)CCN2C(=O)C1CCCCC1,90*,24,109*,0,-8,-3,19
C[C@@H]1CC=C[C@H]2[C@H]1C(=O)N(Cc1ccccc1)[C@H]2c1ccc2ccccc2c1Br,46,/,98*,-3,/,/,59
COc1ccc(CC(=O)NNC2=Nc3cccc4cccc2c34)cc1,-2,-6,100*,5,-5,5,-60
O=C(N=Nc1c(O)n(Cc2ccccc2)c2ccccc12)c1ccc(O)cc1,18,34,36,4,8,9,/
O=C(Nc1ccccc1F)Nc1ccccc1OC(F)F,-5,-3,18,3,21,1,/
O=C1C(C2=NC(c3ccccn3)C3C(=O)N(c4ccc(OC(F)(F)F)cc4)C(=O)C23)=C(O)c2ccccc21 (centres undefined),-4,30,105*,3,81*,2,117*
CCOC(=O)C1CCCCN1Cc1ccc(F)c(Br)c1 (centres undefined),-15,-13,106*,-1,0,8,16
CCOC(=O)C1(Cc2ccc(OC)cc2)CCN(C(=O)C2=CCCC2)CC1,-11,5,102*,0,-6,3,14
CCOC(=O)c1sc(NC(=S)NC(=O)CC(C)C)cc1C,0,/,107*,1,-1,2,20
O=S(=O)(c1cccc(Br)c1)N1CCN(c2ncnc3scc(-c4ccccc4)c23)CC1,/,/,/,0,/,/,/
CCCOC(=O)c1ccc(Oc2c(-c3ccc(O)cc3O)n[nH]c2C)cc1,-15,117*,105*,/,3,18,69
Cc1cc(C(=O)NNC(=S)NC(=O)/C=C/c2ccccc2Cl)n[nH]1,-2,12,108*,1,8,16,40
O=C(COc1ccc(/C=N/NC(=O)c2cc3ccccc3o2)cc1Cl)Nc1ccccc1,73*,116*,108*,-1,-4,-6,46
Cc1cc(/C=N/Nc2nc(N)ncc2[N+](=O)[O-])c(C)n1-c1cccc(C(F)(F)F)c1,-7,12,98*,/,22,19,96*
C=CCOC(=O)N1CCC2CC1c1cc(-c3cccc(C)c3)ccc12 (centres undefined),/,/,/,-1,/,/,/
CCCCCN1CC(=O)N2C(C)c3[nH]c4ccccc4c3C[C@H]2C1=O (some centres undefined),18,-14,/,-2,0,10,/
COc1ccc(NC(=O)CN(C)CC(=O)Nc2sc3c(c2C#N)CCC3)cc1,/,/,/,-3,/,14,/
C=CCn1c(CCc2cc(C(C)(C)C)c(O)c(C(C)(C)C)c2)n[nH]c1=S,31,/,101*,3,/,15,86*
CC1(C)CC(c2nc(-c3ccc(Cl)cc3)cs2)CCS1 (centres undefined),8,28,-7,3,2,0,/
O=C(N/N=C/c1ccc2c(c1)OCO2)c1cc2ccccc2o1,-9,18,12,1,2,4,/
Cc1cc(NC(=O)NC2(C(F)(F)F)Oc3ccc(Cl)cc3O2)no1 (centres undefined),-30,73,99*,-4,-1,2,114*
O=C(C1CCC1)N1CCN(c2cccc(C(F)(F)F)c2)CC1,0,-7,/,-4,5,5,/
N=C1/C(=C\c2coc3ccccc3c2=O)C(=O)N=C2SC(c3ccncc3)=NN12,-13,41,102*,-1,6,-13,-4
O=C(Nc1ccc(-c2nc3ccccc3s2)cc1)C1=COCCO1,0,35,104*,30*,-1,0,92*
Cc1cccc2c(=O)c(C(=O)NCc3cccs3)c[nH]c12,16,/,/,1,/,6,/
SMILES,T cruzi repl,CSC inhib,CHOP inhibitor,GRIN3A LBD mod,Beta apoptosis,PREPL inhibitor,CHOP inh conf
O=C(CCl)N(c1ccccc1)c1c[nH]c2ccccc12,14,59,/,1,-32,-4,-29
CN(C(=O)c1cccc(NC(=O)Cc2ccc(NC(=O)C3CCCN(C(=O)CCc4ccccc4)C3)cc2)c1)C1CCCC1 (centres undefined),/,/,/,1,/,/,/
CC(C)[C@H](NS(=O)(=O)c1ccccc1)C(=O)OCC(=O)N1N=C(c2ccc(Cl)cc2)CC1c1ccco1 (some centres undefined),5,-2,22,7,-13,-2,/
O=S(=O)(Nc1ccc(N2CCCCC2)cc1)c1ccc(F)c(F)c1,17,1,100*,-2,6,5,11
Cc1ccccc1-n1c(SCC(=O)NCc2cccs2)nc2ccccc2c1=O,4,-6,-1,-2,-1,1,/
Cc1ccc(-c2nn(CC(=O)NCc3cc(-c4nn(C)c(=O)c5ccccc45)ccc3C)c(=O)c3ccccc23)cc1,-10,-5,106*,1,41,2,93*
CC(CC(=O)Nc1nnc(CC(C)(C)C)s1)c1ccccc1 (centres undefined),2,-9,/,0,1,3,/
Cc1ccc(C2C=C(c3ccccc3OC(F)F)Nc3ncnn32)cc1 (centres undefined),-8,24,3,-1,-1,1,/
CCc1ccc2[nH]c(=O)c(C(c3nnnn3Cc3ccco3)N3CCC(C)CC3)cc2c1 (centres undefined),1,-11,99*,0,3,-2,77*
CC[C@@H]1CC=C[C@H]2[C@H]1C(=O)N(Cc1ccccc1)[C@H]2c1ccoc1,42,86*,101*,-2,6,13,137*
C#CCOCCOCCOCCNc1nc(N2CCN(C(=O)CCCCCCCCCCNC(=O)[C@@H](CCC(=O)O)n3cc(CCCCCN)nn3)CC2)nc(N2CCN(C(=O)CCCCCCCCCCNC(=O)[C@@H](CCC(=O)O)n3cc(CCCCCN)nn3)CC2)n1,/,3,/,-2,-3,16,/
Cc1cc(F)ccc1NCc1ccc([N+](=O)[O-])cc1,-3,-11,-18,-2,-9,29,/
COc1ccc(-c2cc(-c3ccccc3)nc3ncnn23)cc1,16,-27,29,2,4,0,/
CN(Cc1ccc(Cl)cc1)C(=O)CCl,7,24,104*,0,-10,-5,32
COC(=O)c1[nH]c2ccc(C)cc2c1NC(=O)Nc1ccc(OC)cc1,-4,0,101*,-6,5,-7,37
NNC(=O)Nc1cccc(C(F)(F)F)c1,-7,-1,3,0,-3,3,/
CCOCCCNC(=S)N1CCN(c2nc(-c3ccccc3)cs2)CC1,-4,1,/,-6,/,-4,/
Cc1ccc(S(=O)(=O)N2CCCC2CNC(=O)c2ccc(F)c(F)c2)cc1 (centres undefined),4,-17,/,0,-2,8,/
COc1ccc(C(=O)On2c(-c3ccc(Br)cc3)nc3ccccc3c2=O)cc1,-18,40,105*,0,0,-10,69
Cc1oc2c(C)c(O)ccc2c(=O)c1-c1cnn(-c2ccccc2)c1,19,64,104*,1,3,0,-16

# Source: PubChem BioAssay
